Here are results for two compounds from article PMC6677133 (European journal of medicinal chemistry, 2019).

Assay [1] deals with CXCR4 (Homo sapiens, UniProt P61073). Kind of assay: CXCR4 internalization assay, CHO-CXCR4-FLAG cells. Type of assay: cell-based. As to conditions: 1h of treatment at 100 nM. The gist of the method: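 CHO cells expressing N-terminally FLAG-tagged CXCR4 washed at 4°C in RPMI 1640 with 0.5% BSA. Seeded 3×10^5/well and exposed at 37°C to graded test compound, with SDF-1α as positive control. Surface receptor stained with anti-FLAG then FITC anti-mouse antibody, each 30 min at 4°C, and read at 485/528 nm. At least three independent experiments, mean ± SEM.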

The test system of assay [2] is NL4–3 strain of HIV-1 (X4 strain). Kind of assay: Anti-HIV-1 entry assay, one-day culture, intracellular p24 antigen in PBMCs. The assay is classed as cell-based. As to conditions: unlinked control fragments alone; assay format not stated.

Residues, ends and D or L forms follow the SMILES beside them.

Sequence of CXCR4 (P61073 whole entry): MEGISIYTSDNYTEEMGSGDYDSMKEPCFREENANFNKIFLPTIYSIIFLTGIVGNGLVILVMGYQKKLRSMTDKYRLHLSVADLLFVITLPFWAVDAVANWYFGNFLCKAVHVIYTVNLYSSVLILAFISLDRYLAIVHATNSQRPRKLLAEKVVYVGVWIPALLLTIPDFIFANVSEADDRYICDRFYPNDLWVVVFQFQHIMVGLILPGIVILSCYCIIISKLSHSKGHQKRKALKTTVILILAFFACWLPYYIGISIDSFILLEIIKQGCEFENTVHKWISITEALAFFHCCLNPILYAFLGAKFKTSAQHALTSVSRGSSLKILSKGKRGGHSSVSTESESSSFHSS

With SDF-1α, the CXCR4 internalization in assay [1] came to 43.87%.

As for `C[C@@H](O)[C@H](NC(=O)[C@H](CCCNC(=N)N)NC(=O)[C@@H]1CCCN1C(=O)[C@H](CC(N)=O)NC(=O)[C@H](CC(N)=O)NC(=O)[C@H](CC(N)=O)NC(=O)[C@@H](NC(=O)[C@H](CCCCN)NC(=O)[C@H](CCCNC(=N)N)NC(=O)[C@H](CCCCN)NC(=O)CCCCCN)[C@@H](C)O)C(=O)N[C@@H](CS)C(N)=O` [AR6r] (HELM PEPTIDE1{[NCCCCCC(=O)[*:2]].K.R.K.T.N.N.N.P.R.T.C.[am]}$$$$V2.0), the antiviral activity entry in assay [2] is listed as “did not show any antiviral activity”.
